According to PubChem BioAssay AID493091 (Sanford-Burnham Center for Chemical Genomics, 2011):
Out of some 340,000 compounds screened, about 3,000 (0.88%) were called active. For the sample, actives were picked, then their nearest neighbours and some compounds at random. A number with no mark means an inactive call.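 The calls were made as follows: active = inhibition above about 50% at 20 µM (limit read from the data); inactive = the rest.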

biological target: Carboxy-terminal domain RNA polymerase II polypeptide A small phosphatase 1 (Homo sapiens) (UniProt Q9GZU7); test: inhibition of human SCP1 dephosphorylation activity – biochemical, colorimetric, uHTS, primary screen (AID 493091); details: Recombinant Scp1, phosphopeptide, malachite green phosphate absorbance; at 20 µM; hits give high values;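 also: plate controls were DMSO wells with enzyme for no effect and wells lacking enzyme for full effect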
Sequence (Q9GZU7 76-261 limits assumed): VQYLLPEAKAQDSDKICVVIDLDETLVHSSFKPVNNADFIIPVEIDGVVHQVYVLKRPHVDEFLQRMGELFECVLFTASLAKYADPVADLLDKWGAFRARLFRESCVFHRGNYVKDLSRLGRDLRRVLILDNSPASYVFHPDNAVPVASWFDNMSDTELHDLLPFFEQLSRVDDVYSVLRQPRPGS
Summary of the method: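 Test system: SCP-1 phosphatase catalytic domain, residues 76-261 | Compound dosing: One concentration, 20 µM, with 1.0% DMSO | Schedule: 45 min room-temperature reaction, 5 min colour, 30 min stabiliser | Detection: Absorbance at 630 nm | Read-out basis: % inhibition of SCP-1 phosphate liberation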

Structure (SMILES)	inhibition
O=C1N/C(=C/c2cccn2-c2ccccc2)C(=O)N1c1cccc(Cl)c1	-4.36%
O=C(CCC1CCCN(C(=O)c2ccc(F)c(F)c2)C1)N1CCN(c2ccccn2)CC1 (stereo not drawn)	-8.35%
N#CCC(=O)N/N=C/c1ccc(SCC(=O)Nc2ccccc2)o1	-8.26%
C[C@@H]1CN([C@@H](C)CO)C(=O)c2cc(NC(=O)C3CC3)ccc2O[C@H]1CN(C)C	-8.19%
O=C(c1ccc(F)cc1)N1CCCC(C(=O)N2CCCCC2)C1 (stereo not drawn)	-6.52%
Cc1cc(/C=C2/SC(=O)N(CC(=O)N3CCCC3)C2=O)c(C)n1C	-10.3%
O=C(CCc1ccc(S(=O)(=O)N2CCOCC2)cc1)Nc1ccc2ccccc2c1	-11.8%
CCC(C)OC(=O)C(C)Oc1ccc(-c2ccccc2)cc1 (stereo not drawn)	0.19%
O=C(CN1CCN(S(=O)(=O)/C=C/c2ccccc2)CC1)NC(=O)NCc1ccco1	52.3% (active)
C=CCc1cccc(/C=N/NC(=O)COc2ccc(-n3cnnn3)cc2)c1O	-8.78%
O=C(c1ccc(S(=O)(=O)NCc2ccco2)cc1)N1CCN(c2ccccc2)CC1	22.5%
N#CCc1c(C#N)c(N)nc(N2CCCC2)c1C#N	-4.92%
CC(=O)Nc1ccc(N2C(=O)CCC2=O)cc1C	75.8% (active)
COc1ccc(C(=O)N(Cc2ccccc2)c2ccc(C)cc2)cc1S(=O)(=O)N1CCOCC1	-6.19%
Cc1nnc2n1N=C(c1ccc3c(c1)NC(=O)CO3)CS2	-2.49%
Cc1ccsc1C(=O)NNC(=O)COc1ccc(Br)cc1	-2.35%
COc1cc(/C=C2/C(=O)NN(c3cccc(Cl)c3)C2=O)cc(Br)c1O	2.98%
O=C(CCc1n[nH]c(=O)[nH]c1=O)N/N=C/c1ccc(Br)o1	2.94%
Cc1c(Cl)cnc(NC(=O)COC(=O)c2ccc(S(=O)(=O)NCc3ccco3)cc2)c1Cl	61.6% (active)
COc1ccc(Cc2nnc(NS(=O)(=O)Cc3ccccc3)s2)cc1	-2.23%
CN(C)CCCN(C(=O)c1ccc(S(=O)(=O)N2CCCCCC2)cc1)c1nc2ccc(Br)cc2s1	11.7%
O=C(CCS(=O)(=O)c1ccc(Br)cc1)NCCc1ccc(Cl)cc1	80% (active)
O=C(c1ccc(CS(=O)(=O)c2ccccc2)o1)N1CCN(c2ccccc2)CC1	62.1% (active)
N#CCC(=O)Nc1ccc(C(=O)OCC(=O)Nc2sc3c(c2C#N)CCCC3)cc1	1.62%

Structure (SMILES)	inhibition
COc1ccc(Cl)cc1C=CC=NNC(=O)c1ccncc1	54.2% (active)
CS(=O)(=O)N(CC(=O)NCc1ccco1)c1ccc2c(c1)OCO2	17.7%
Cc1c(CCO)c(=O)n(-c2ccccc2)n1S(=O)(=O)c1ccc(F)cc1	-6.22%
O=C(Nc1ccc(Cl)cc1)C1c2cccc[n+]2CC(=O)N1Cc1ccc2c(c1)OCO2 (stereo not drawn)	39.5%
CCCc1nc2c(c(=O)c3ccccc3n2C)c(=O)n1C1CCCCCC1	2.39%
CCNC(=S)NCC	-5.72%
O=C(c1ccccc1F)N1CCN(S(=O)(=O)c2ccc(Br)cc2)CC1	-10.3%
COc1ccccc1CCC(=O)OCC(=O)N1CCN(S(=O)(=O)c2ccc(C)cc2C)CC1	-11.1%
COc1ccc(CCNS(=O)(=O)c2cn(C)nc2C)cc1	0.34%
CC(C)c1ccc(NC(=S)NNc2ccc(Cl)c(C(=O)O)c2)cc1	54.9% (active)
O=S(=O)(Nc1ccccc1Cl)c1cccc2nsnc12	67% (active)
O=C(c1ccc2c(c1)OCO2)N1CCN(C(=O)c2ccco2)CC1	-10.7%
O=C(COC(=O)c1ccccc1O)NCc1ccco1	67.2% (active)
C/C(=N\Nc1ncc(Cl)cc1Cl)c1ccc(S(=O)(=O)NCc2ccco2)cc1	-6.85%
COc1ccc(N2CCN(C(=O)CSc3nnc4ncccn34)CC2)cc1	-6.4%
COc1cccc2cc(-c3cc(=O)oc4cc(C)c(O)cc34)oc12	58.8% (active)
Cc1ccc(C(=O)NNC(=O)c2cc3cc4ccccc4nc3s2)cc1	83.1% (active)
O=C(COc1ccc(-n2cnnn2)cc1)Nc1ccccc1Cl	58.7% (active)
Clc1ccc(Cn2ncc3c(NCc4cccnc4)ncnc32)cc1	2.57%
Cc1ccc(C)c(NC(=S)NNC(=S)Nc2ccc(C(C)C)cc2)c1	3.22%
O=c1c(-c2ccccc2)cnc2n1CCS2	-9.56%
COc1ccc(CNS(=O)(=O)c2cc(-c3cc(C)no3)ccc2C(C)C)cc1	-11%
O=C(NCCN1C(=O)S/C(=C\c2cccnc2)C1=O)c1cccc(OC(F)F)c1	-7.82%
CC(C)CNC(=O)COC(=O)/C=C/c1ccco1	22.6%

Structure (SMILES)	inhibition
Cc1ccccc1C(=O)NCC(c1ccco1)N1CCc2ccccc21 (stereo not drawn)	3.6%
O=C(c1ccc2c(c1)OCO2)N1CCNc2ccccc2C1	54.2% (active)
N/C(=N\OC(=O)c1ccc2c(c1)OCO2)c1ccc(Br)cc1	-3.74%
O=C(Nc1ccc(-c2nnc(-c3ccccc3)o2)cc1)c1ccc(Br)o1	73% (active)
O=C(O)c1ccccc1/C=N/Nc1ccc(S(=O)(=O)Nc2ccc(Cl)cc2)cc1[N+](=O)[O-]	-7.5%
Cn1c2ccccc2c(=O)c2c(=O)n(Cc3ccco3)c(COc3ccccc3)nc21	92.9% (active)
C#CCOCCOCCOCCNc1nc(N2CCN(C(=O)Cn3cc(CCO)nn3)CC2)nc(N2CCN(C(=O)Cn3cc(CCCN=C(N)N)nn3)CC2)n1	4.14%
Cc1ccc(CN2CCN(c3ccccc3Cl)CC2)o1	51% (active)
Cc1cc(=O)[nH]c(N/N=C/c2c(C)nn(-c3ccccc3Cl)c2Cl)n1	-253%
Cc1nn2c3cc(N4CCOCC4)ccc3nc2c2ccccc12	7.49%
COc1ccc(-c2ccc(CCC(=O)O)n2-c2ccc(O)cc2)cc1	-8.68%
CCc1ccc(C(=O)N2CCN(S(=O)(=O)c3sc(C(=O)O)c(C)c3C(=O)O)CC2)cc1	11.9%
Cc1ccc(NC(=O)CN2C(=O)NC(C)(c3ccc(Cl)cc3)C2=O)c(Br)c1 (stereo not drawn)	-3.83%
CCN(C(=O)COc1ccc(C(=O)c2ccccc2)cc1)c1ccccc1	-3.83%
COc1ccc(C(=O)C2CCCN(Cc3cccn3-c3ccccn3)C2)c(C)c1 (stereo not drawn)	-4.92%
Cc1ccc(S(=O)(=O)NCC(C)NS(C)(=O)=O)cc1 (stereo not drawn)	-4.62%
COc1cccc(NC(=O)CN(C)C(=O)/C=C/c2cn(-c3ccccc3)nc2-c2cccs2)c1	-11.8%
COc1ccc(/C=C/C2=CC(C)(C)NC(=S)N2)c(OC)c1	-2.22%
C=CCOc1ccc(/C=C/C(=O)OCC(=O)NC2CCCCCC2)cc1	22%
COc1ccc(C(=O)NC(=S)Nc2ccccc2N2CCN(S(C)(=O)=O)CC2)cc1OC	-10.7%
O=C(CSc1nnc(N2CCOCC2)n1-c1cccc(F)c1)N1CCN(c2ccccn2)CC1	-3.89%
NC(=O)c1nsc(C(=O)N(CCCN2CCOCC2)C(C(=O)NC2CCCCC2)c2ccc(Cl)cc2)c1N (stereo not drawn)	-5.84%
COc1ccc(/C(O)=C2/C(=O)C(=O)N(CC3CCCO3)C2c2ccc(OC)c(OC)c2)cc1 (stereo not drawn)	-4.81%
O=C(NCCCc1ccccc1)C1CCC(CNc2c(N3CCCCC3)c(=O)c2=O)CC1 (stereo not drawn)	-5.39%

Structure (SMILES)	inhibition
CCSC1=C(C#N)C(=O)n2c1cc1c2CCCC1	-1.97%
COc1cccc(NC(C)=[N+](C)CCNS(=O)(=O)c2ccc(Cl)cc2)c1	105% (active)
S=C(NCCCc1ccccc1)Nc1ccc(Br)cc1	-8.32%
COc1ccc2[nH]c(=S)cc(C)c2c1	-4.32%
CCCCCN(C(=O)CCC(=O)OCC(=O)NC1CCC(C)CC1)c1c(N)n(CCCC)c(=O)[nH]c1=O (stereo not drawn)	3.11%
CC(CC(=O)Nc1ccccc1)n1ccnc1 (stereo not drawn)	-3.02%
O=C(Cc1ccc(Br)cc1)NCCc1ccccc1	-9.76%
COc1ccc(NS(=O)(=O)c2cccc3nsnc23)cc1Cl	-12.1%
Cc1ccc(S(=O)(=O)CCC(=O)OCC(=O)NCCc2ccc(S(N)(=O)=O)cc2)cc1	-5.47%
CC(C)(CNC(=O)CNC(=O)C1CCCCC1)N1CCOCC1	-8.57%
C=C1CCN([C@H](C(=O)NCc2cc(OC)c(OC)c(OC)c2)C(C)C)S(=O)(=O)c2ccccc21	-5.59%
Nc1nc(NCC(=O)O)nc(N2CCCCCC2)c1[N+](=O)[O-]	6.19%
CCOc1cc(C2C(C(=O)OC(C)C)=C(C)NC3=C2C(=O)CCC3)cc([N+](=O)[O-])c1O (stereo not drawn)	-7.32%
CCN(CC)S(=O)(=O)c1ccc(N2CCOCC2)c(NC(=O)C2COc3ccccc3O2)c1 (stereo not drawn)	-9.66%
Cc1ccc(OCC(=O)NCCCNC(=O)c2cccnc2)cc1C	3.67%
Cc1c(C)c2ccc(OCC(=O)N3CCC(C(=O)O)CC3)c(C)c2oc1=O	1.4%
Cc1ccc(/C=C/C(=O)Nc2cc(S(=O)(=O)N3CCCCCC3)ccc2OCC(F)(F)F)o1	-9.11%
CCOC(=O)C1=C(C)c2ccccc2OC1(C)C(=O)OCC (stereo not drawn)	70.1% (active)
CCC(C)NC(=O)N[C@@H](CCSC)C(=O)O (stereo partly drawn)	-4.53%
O=S(=O)(NC(=S)Nc1ccccc1)c1ccc(F)cc1	-7.43%
O=C(NCc1ccccn1)C1CCN(S(=O)(=O)c2ccc(Br)cc2)CC1	3.99%
